Data from ChEMBL document CHEMBL1123276, “Analgetic and antiinflammatory 7-aroylbenzofuran-5-ylacetic acids and 7-aroylbenzothiophene-5-ylacetic acids” (1986).

Assays:
Assay type in all cases: functional
Mus musculus [1] = experiment: Inhibition of phenylquinone -induced writhing in male mice by p.o. administration 20 min prior to i.p. phenylquinone (relative to aspirin).
Method in brief: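 Male mice, 18-20 g, dosed orally in the same aqueous saline/CMC/polysorbate 80/benzyl alcohol vehicle 20 min before intraperitoneal phenylquinone. Writhing observed for 10 min. Potency vs aspirin derived from dose-response curves by analysis of variance. Eight mice per dose group.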

Rattus norvegicus [2] = experiment: Anti-inflammatory activity against carrageenan-induced paw edema in female rats relative to phenylbutazone by p.o. administration.
Method in brief: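 Test agents given in saline/0.5% carboxymethylcellulose/0.4% polysorbate 80/0.9% benzyl alcohol aqueous vehicle. Rats killed 4 h after dosing, and both hindpaws excised and weighed. Potency vs phenylbutazone taken from dose-response plots of mean % weight increase of treated over untreated paw. Six rats per dose, at least four doses, linear parallel curves, analysis of variance.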

Rattus norvegicus [3] = experiment: Chronic gastrointestinal erosive activity in male rats by the oral administration was determined.
Method in brief: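 Male Cox/SD rats, 190-220 g, acclimated about 1 week. Dosed orally once daily in phosphate-buffered saline (1 mL/100 g) for 7 consecutive days, 5 rats per dose. Food withdrawn on the last dosing day. Killed one day after the last dose, with body weight recorded at start and at sacrifice. Stomach and small intestine scored blind for lesions.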

Mus musculus [4] = organism: Mus musculus; experiment: Dose required for the inhibition of phenylquinone-induced writhing in male mice

Row | SMILES | Relative potency (Mus musculus [1]) | Relative potency (Rattus norvegicus [2]) | ED50 (Rattus norvegicus [3]) [mg/kg] | ED50 (Mus musculus [4]) [mg/kg] | ED50 (Rattus norvegicus [3]; Rattus norvegicus, po) [mg/kg]
1 | O=C(O)Cc1cc(C(=O)c2ccccc2)c2sccc2c1 | 0.4 | 0.6 |  |  | 
2 | O=C(O)Cc1cc2c(c(C(=O)c3ccccc3)c1)SCC2 | <1 | 0.6 |  |  | 
3 | O=C(O)Cc1cc(C(=O)c2ccc(Cl)cc2)c2occc2c1 | 33.9 | 0.6 |  |  | 
4 | CC(C(=O)O)c1cc(C(=O)c2ccc(Cl)cc2)c2occc2c1 (stereo not drawn) | 42.9 | 2 |  |  | 
5 | C[S+]([O-])c1ccc(C(=O)c2cc(CC(=O)O)cc3ccoc23)cc1 (stereo not drawn) | 7.5 | 1.8 |  |  | 
6 | CC(C(=O)O)c1cc(C(=O)c2ccccc2)c2occc2c1 (stereo not drawn) | 42.4 | 1.8 |  |  | 
7 | O=C(O)Cc1cc(C(=O)c2ccc(Cl)cc2)c2sccc2c1 | 7 | 1.5 |  |  | 
8 | COc1ccc(C(=O)c2cc(CC(=O)O)cc3ccoc23)cc1 | 33 | 1 |  |  | 
9 | CS(=O)(=O)c1ccc(C(=O)c2cc(CC(=O)O)cc3ccoc23)cc1 | <1 |  |  |  | 
10 | CC(C(=O)O)c1cc(C(=O)c2ccc(C=O)cc2)c2occc2c1 (stereo not drawn) | 45 | 1.3 |  |  | 
11 | CSc1ccc(C(=O)c2cc(CC(=O)O)cc3c2OCC3)cc1 | 8 | 0.2 |  |  | 
12 | O=C(O)Cc1cc2c(c(C(=O)c3ccc(Cl)cc3)c1)OCC2 | 7 | 0.8 |  |  | 
13 | O=C(O)Cc1cc2c(c(C(=O)c3ccccc3)c1)OCC2 | 0.25 | 0.7 |  |  | 
14 | O=C(O)Cc1cc2c(c(C(=O)c3ccc(Cl)cc3)c1)SCC2 | 0.6 | 0.6 |  |  | 
15 | CSc1ccc(C(=O)c2cc(C(C)C(=O)O)cc3ccoc23)cc1 (stereo not drawn) | 25 | 18.6 | ≤ 1 |  | 
16 | O=C(O)Cc1cc(C(=O)c2ccccc2)c2occc2c1 | 40 | 1 |  |  | 
17 | COc1ccc2c(c1)c(CC(=O)O)c(C)n2C(=O)c1ccc(Cl)cc1 [INDOMETHACIN] | 60 | 16 |  | 1.16 | 3
18 | CSc1ccc(C(=O)c2cc(CC(=O)O)cc3ccoc23)cc1 [TIFURAC] | 57 | 3 |  | 1.2 | ≥ 90
19 | Cc1cc(CC(=O)O)n(C)c1C(=O)c1ccc(Cl)cc1 [ZOMEPIRAC] | 40 |  |  | 1.75 | 10
